An excerpt weighted towards active compounds, which were near 3% of everything screened.
MITF act: activators of MITF-driven TRPM1 promoter activity in SK-MEL-5 cells; SK-MEL-5 TRPM1-promoter luciferase, 24 h; % of positive control, neutral wells = 0; activation, % at 12.5 µM; hit rate 0.75% among 300,000;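 active = mean activation of at least 80% with every replicate also reaching 80%; inconclusive = mean reaches 80% but some replicate falls short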;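 note: 0% = neutral control wells and 100% = parthenolide positive control wells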
CASP6 VEID inh: blocks human caspase-6 cleavage activity. P55212. purified caspase-6, Z-VEID-R110 cleavage fluorescence. inhibition, % at 12.5 µM. hit rate 0.53% among 350,000;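 active = mean inhibition across replicates at least about 35%, with every replicate also reaching that limit, limit read from the data; inconclusive = only one of the two criteria met; inactive = neither criterion met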;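 note: 0% = median of neutral control wells and 100% = no fluorescence left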
Target sequence (P55212 24-179 limits assumed): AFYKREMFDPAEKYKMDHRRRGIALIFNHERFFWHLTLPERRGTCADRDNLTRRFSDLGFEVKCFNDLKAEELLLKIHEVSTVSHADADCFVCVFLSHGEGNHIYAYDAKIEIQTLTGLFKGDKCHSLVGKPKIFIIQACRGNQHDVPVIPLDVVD
Target sequence (P55212 194-293 limits assumed): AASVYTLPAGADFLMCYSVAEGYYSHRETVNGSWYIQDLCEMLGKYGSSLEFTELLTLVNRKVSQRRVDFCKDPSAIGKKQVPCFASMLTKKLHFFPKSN
Xi reactivation: reactivates the inactive X chromosome in mouse fibroblasts. XiGFP mouse fibroblasts, % GFP-positive cells imaging, 3 d; cells co-treated with 5-aza-dC sensitizer; scaled so ellipticine positive control = 100%. activation, % at 7.58 µM. hit rate 0.055% among 360,000. AID 743238;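 active = mean normalized replicate activation at least 10% and every replicate at or above 10%; inconclusive = only one of the two criteria met; inactive = mean below 10% and not all replicates reach 10%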;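 note: 0% = median of on-plate neutral control wells and 100% = ellipticine 6 µM median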
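Assay system: SV40-immortalized XiGFP fibroblast cells, line 68-5-11; buffer or medium: DMEM plus 5-aza-dC sensitizer; compound: one concentration, pinned; timing: compounds 3 days, fix/stain 15 min at room temperature; benchmarks: positive control ellipticine, 6 µM final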
esBAF inh: blocks esBAF chromatin remodeling in mouse ES cells; Bmi1-luciferase knock-in reporter, 24 h; 100% = twice the neutral-well signal; reporter increase, % at 12.5 µM; hit rate 2% among 350,000; AID 602393; in the data active = activation above about 40%; inconclusive = no clear call, values can overlap the other calls;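 note: 0% = median of the plate's neutral control wells and 100% = double that signal; a rise in the Bmi1 reporter signal indicates esBAF inhibition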
Wnt bcat act: Wnt/beta-catenin pathway activation; Wnt/beta-catenin reporter cell assay, activator, plate reader; activation, % at 9.35 µM; hit rate 1.2% among 300,000; AID 743398; in the data active = activation above about 30%, passing the limit was not always enough; inconclusive = no clear call, values can overlap the other calls;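 note: 0% = neutral control wells and 100% = positive control wells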
NSD2 inh: blocks human histone methyltransferase NSD2. O96028. NSD2 peptide methylation, AlphaScreen, 120 min. hit rate 0.54% among 310,000. inhibition, % at 12.5 µM; in the data active = inhibition above about 50%
Numbers without * were called inactive; u = inconclusive; x = no result given.

SMILES	MITF act	CASP6 VEID inh	Xi reactivation	esBAF inh	Wnt bcat act	NSD2 inh
Cc1ccc(C(=O)Nc2ccc3c(c2)OCO3)cc1S(=O)(=O)N1CCOCC1	30	4	0	x	9	0
Cc1ccc(CCNC(=O)C2CCN(S(=O)(=O)c3ccc4nc5c(c(C(=O)O)c4c3)CCCC5)CC2)cc1	-8	62*	0	3	1	-1
CN(C)C(=O)/C(=C/c1cn(-c2ccccc2)nc1-c1cccc([N+](=O)[O-])c1)NC(=O)c1ccccc1	-13	x	0	-5	56*	-1
COc1nc(-c2ccccc2)ccc1-c1noc(-c2ccco2)n1	x	x	x	76*	x	-4
O=C(CCN1CCCCC1)N[C@@H]1CC[C@@H](CCn2cc(-c3ccccc3)nn2)O[C@H]1CO	x	1	0	-4	x	x
CO[C@H](CN(C)S(=O)(=O)c1ccc(Cl)cc1)[C@@H](C)CN(C(=O)Nc1ccccc1F)[C@@H](C)CO	x	-1	0	3	x	x
C[C@@H]1CCCCO[C@@H](CN(C)Cc2ccncc2)[C@@H](C)CN([C@H](C)CO)C(=O)c2cc(NC(=O)c3ccncc3)ccc2O1	x	1	0	x	x	x
Clc1ccccc1OCCCCN1CCCCC1	11	-9	0	-4	-1	9
CC1CCC(C(C)C)C(OC(=O)COC(=O)c2ccc(=O)[nH]c2)C1 (configuration not stated)	4	x	x	1	-3	0
CCS(=O)(=O)Nc1ccc2c(c1)C(=O)N(C)C[C@H](OC)[C@@H](C)CN(Cc1nccs1)[C@H](C)CO2	x	1	0	-1	x	x
CNC(C)C#Cc1ccc2c(=O)c3ccccc3oc2c1 (configuration not stated)	71	-5	0	51*	38*	x
COc1ccc2c3c(n(C)c2c1)[C@H](CO)N(Cc1nccs1)CC31CCN(C(C)=O)CC1	x	x	0	x	x	x
CCOc1cc(C2Nc3ccccc3C(=O)N2c2ccccc2)ccc1O (configuration not stated)	33	2	x	45*	10	2
CC(C)CC#Cc1ccc([C@@H]2[C@H]3CN(S(C)(=O)=O)CC(=O)N3[C@H]2CO)cc1	x	x	0	x	x	x
COc1ccc2c3c(n(C)c2c1)[C@H](CO)N(C(=O)c1cccnc1)CC31CCN(S(C)(=O)=O)CC1	x	x	0	x	x	x
Cc1cc(C(=O)Nc2cccc3c2O[C@@H](CN(C)Cc2ccc(-c4ccccc4)cc2)[C@H](C)CN([C@H](C)CO)C3=O)n(C)n1	x	1	0	9	x	x
Cc1ccc(S(=O)(=O)NC2CCN(Cc3cccc(OCCO)c3)CC2)cc1	x	-1	x	x	x	x
O=C(CSc1cn(Cc2ccccc2)c2ccccc12)N1CCOCC1	52	-1	0	79*	18	x
CO[C@H]1CN(C)C(=O)c2ccc(NC(C)=O)cc2OC[C@@H](C)N(Cc2ccncc2)C[C@H]1C	x	x	0	4	x	x
Cc1nc(OCC(C)C)c2sc3nc4c(cc3c2n1)COC(C)(C)C4	x	-3	0	x	52*	-1
O=C(O)C(Cc1c[nH]c2ccccc12)N1C(=O)c2ccccc2C1=O (configuration not stated)	-12	8	0	x	43*	6
Cc1cc(NC(=O)c2ccccc2F)ncc1NC(=O)c1cccs1	58	2	0	50*	12	x
CSc1ccccc1C(=O)Nc1ccc2c(c1)CCC2	24	0	0	u	30*	-1
C[C@@H]1CN([C@@H](C)CO)C(=O)c2cccc(NS(C)(=O)=O)c2O[C@@H]1CN(C)Cc1ccc(C(=O)Nc2ccccc2N)cc1	x	-1	0	-18	x	x
O=C(Nc1ccc2oc(-c3ccccc3F)nc2c1)c1ccccc1F	60	0	0	85*	15	3
O=C(Nc1ccc(NC(=O)C2CC2)nc1)c1cccs1	57	x	x	36	x	21
C[C@H]1CCCCO[C@@H](CN(C)S(=O)(=O)c2ccccc2)[C@@H](C)CN([C@@H](C)CO)C(=O)c2cc(NS(=O)(=O)c3ccc(F)cc3)ccc2O1	x	0	0	-2	x	x
CC1=N/C(=C/c2ccco2)C(=O)O1	-13	35	0	x	-1	119*
CSc1ccccc1NC(=O)COc1ccc(Cl)cc1C	15	0	1	x	1	-3
CCOC(=O)C1=C(O)/C(=C/c2ccc(OCC(=O)O)c(OCC)c2)SC1=Nc1ccccc1	9	2	0	x	6	19

Screening data: PubChem BioAssay, Broad Institute
